Assay results from ChEMBL document CHEMBL1250442, “Inhibiting gene expression at transcription start sites in chromosomal DNA with antigene RNAs” (Nat Chem Biol, 2005).
The source made the active and inactive calls. The rule behind the calls is not given here.

Key:
[1] = system: T47D; assay: Inhibition of PR-A gene expression in human T47D cells at 25 nM by syber green assay; format: functional
Summary of the method: (§1)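 T47D cells plated at 80,000/well without antibiotics two days before Oligofectamine transfection with agRNA duplex (25 or 100 nM final); medium changed at 24 h, harvest day 5 unless stated otherwise. TRIzol total RNA; PR mRNA by real-time PCR with SYBR Green: 50 °C 2 min, 95 °C 10 min, 40 cycles 95 °C 15 s/60 °C 1 min.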

[2] = system: T47D; assay: Inhibition of PR-B gene expression in human T47D cells at 25 nM by syber green assay; format: functional; summary of the method: as §1
[3] = system: T47D; assay: Inhibition of PR-A gene expression in human T47D cells by syber green assay; format: functional, cell-based; summary of the method: as §1
[4] = system: T47D; assay: Inhibition of PR-B gene expression in human T47D cells by syber green assay; format: functional, cell-based; summary of the method: as §1
[5] = system: T47D; assay: Inhibition of PR-A gene expression in human T47D cells at 25 nM by syber green assay in presence of 10 nM estradiol; format: functional, cell-based
[6] = system: T47D; assay: Inhibition of PR-B gene expression in human T47D cells at 25 nM by syber green assay in presence of 10 nM estradiol; format: functional, cell-based
[7] = system: T47D; assay: Inhibition of PR-A mRNA gene expression in human T47D cells at 100 nM by syber green assay; format: functional; summary of the method: as §1
[8] = system: T47D; assay: Inhibition of PR-B mRNA gene expression in human T47D cells at 100 nM by syber green assay; format: functional
Summary of the method: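 T47D cells in RPMI-1640 with 10% FBS, NEAA, insulin, 37 °C, 5% CO2. Plated two days before transfection without antibiotics. Oligofectamine-mediated duplex RNA transfection at 100 nM final, medium changed at 24 h, harvest five days post-transfection. Total RNA extracted with TRIzol. hPR mRNA quantified by SYBR Green qPCR: 50 °C 2 min, 95 °C 10 min, then 40 cycles of 95 °C 15 s / 60 °C 1 min.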

[9] = system: T47D; assay: Inhibition of PR-A gene expression in human T47D cells harboring inactive DNA methyltransferase-1 at 25 nM by syber green assay; format: functional, cell-based
[10] = system: T47D; assay: Inhibition of PR-B gene expression in human T47D cells harboring inactive DNA methyltransferase-1 at 25 nM by syber green assay; format: functional, cell-based
[11] = system: T47D; assay: Effect of DNA methylation at (-112) CpG site near PR-B transcription start site (-9) in human T47D cells by sodium bisulfite sequencing analysis; format: functional, cell-based
Summary of the method: (§2)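 T47D cells (RPMI-1640, 10% FBS, NEAA, insulin; 37 °C, 5% CO2) transfected with agRNA duplexes via Oligofectamine, medium changed at 24 h. Genomic DNA bisulphite-treated, regions around AR and hPR-B start sites PCR-amplified (HotStarTaq, 100 ng treated DNA), gel-purified, TOPO TA cloned; 5–15 colonies per plate miniprepped and sequenced.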

[12] = system: T47D; assay: Effect of DNA methylation at (-75) CpG site near PR-B transcription start site (-9) in human T47D cells by sodium bisulfite sequencing analysis; format: functional, cell-based; summary of the method: as §2
[13] = system: T47D; assay: Effect of DNA methylation at (-46) CpG site near PR-B transcription start site (-9) in human T47D cells by sodium bisulfite sequencing analysis; format: functional, cell-based; summary of the method: as §2
[14] = system: T47D; assay: Effect of DNA methylation at (-23) CpG site near PR-B transcription start site (-9) in human T47D cells by sodium bisulfite sequencing analysis; format: functional, cell-based; summary of the method: as §2
[15] = system: T47D; assay: Effect of DNA methylation at (+20) CpG site near PR-B transcription start site (-9) in human T47D cells by sodium bisulfite sequencing analysis; format: functional, cell-based
Summary of the method: (§3)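 T47D cells grown in RPMI-1640 with 10% FBS, 0.5% NEAA, insulin and P/S at 37 °C, 5% CO2. They were plated at 80,000 cells/well 2 days before lipid transfection with 25 nM or 100 nM duplex, with medium changed at 24 h. Cells were harvested 5 days post-transfection. 100 ng bisulfite-treated DNA was PCR-amplified, and products were TA-cloned. 5–15 colonies per plate were sequenced.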

[16] = system: T47D; assay: Effect of DNA methylation at (+45) CpG site near PR-B transcription start site (-9) in human T47D cells by sodium bisulfite sequencing analysis; format: functional, cell-based; summary of the method: as §2
[17] = system: T47D; assay: Effect of DNA methylation at (+107) CpG site near PR-B transcription start site (-9) in human T47D cells by sodium bisulfite sequencing analysis; format: functional, cell-based; summary of the method: as §3
[18] = system: T47D; assay: Effect of DNA methylation at (+112) CpG site near PR-B transcription start site (-9) in human T47D cells by sodium bisulfite sequencing analysis; format: functional, cell-based; summary of the method: as §3
[19] = system: T47D; assay: Effect of DNA methylation at (+125) CpG site near PR-B transcription start site (-9) in human T47D cells by sodium bisulfite sequencing analysis; format: functional, cell-based; summary of the method: as §3
[20] = system: T47D; assay: Effect of DNA methylation at (+149) CpG site near PR-B transcription start site (-9) in human T47D cells by sodium bisulfite sequencing analysis; format: functional, cell-based; summary of the method: as §3
[21] = system: T47D; assay: Effect of DNA methylation at (+162) CpG site near PR-B transcription start site (-9) in human T47D cells by sodium bisulfite sequencing analysis; format: functional, cell-based; summary of the method: as §3
[22] = system: T47D; assay: Effect of DNA methylation at (+166) CpG site near PR-B transcription start site (-9) in human T47D cells by sodium bisulfite sequencing analysis; format: functional, cell-based; summary of the method: as §3
[23] = system: T47D; assay: Effect of DNA methylation at (+173) CpG site near PR-B transcription start site (-9) in human T47D cells by sodium bisulfite sequencing analysis; format: functional, cell-based; summary of the method: as §3
[24] = system: T47D; assay: Effect of DNA methylation at (+190) CpG site near PR-B transcription start site (-9) in human T47D cells by sodium bisulfite sequencing analysis; format: functional, cell-based; summary of the method: as §3
[25] = system: T47D; assay: Effect of DNA methylation at (+216) CpG site near PR-B transcription start site (-9) in human T47D cells by sodium bisulfite sequencing analysis; format: functional, cell-based; summary of the method: as §3
[26] = system: T47D; assay: Effect of DNA methylation at (+225) CpG site near PR-B transcription start site (-9) in human T47D cells by sodium bisulfite sequencing analysis; format: functional, cell-based; summary of the method: as §3
[27] = system: T47D; assay: Effect of DNA methylation at (+267) CpG site near PR-B transcription start site (-9) in human T47D cells by sodium bisulfite sequencing analysis; format: functional, cell-based; summary of the method: as §3
[28] = system: T47D; assay: Effect of DNA methylation at (+295) CpG site near PR-B transcription start site (-9) in human T47D cells by sodium bisulfite sequencing analysis; format: functional, cell-based; summary of the method: as §3
[29] = system: T47D; assay: Effect of DNA methylation at (+319) CpG site near PR-B transcription start site (-9) in human T47D cells by sodium bisulfite sequencing analysis; format: functional, cell-based; summary of the method: as §3
[30] = system: T47D; assay: Effect of DNA methylation at (+335) CpG site near PR-B transcription start site (-9) in human T47D cells by sodium bisulfite sequencing analysis; format: functional, cell-based; summary of the method: as §3
[31] = system: T47D; assay: Effect of DNA methylation at (+337) CpG site near PR-B transcription start site (-9) in human T47D cells by sodium bisulfite sequencing analysis; format: functional, cell-based; summary of the method: as §3
[32] = system: T47D; assay: Effect of DNA methylation at (+353) CpG site near PR-B transcription start site (-9) in human T47D cells by sodium bisulfite sequencing analysis; format: functional, cell-based; summary of the method: as §3
[33] = system: T47D; assay: Effect of DNA methylation at (+356) CpG site near PR-B transcription start site (-9) in human T47D cells by sodium bisulfite sequencing analysis; format: functional, cell-based; summary of the method: as §3
[34] = system: T47D; assay: Effect of DNA methylation at (+362) CpG site near PR-B transcription start site (-9) in human T47D cells by sodium bisulfite sequencing analysis; format: functional, cell-based; summary of the method: as §3
[35] = system: T47D; assay: Effect of DNA methylation at (+379) CpG site near PR-B transcription start site (-9) in human T47D cells by sodium bisulfite sequencing analysis; format: functional, cell-based; summary of the method: as §3
[36] = system: T47D; assay: Effect of DNA methylation at (+398) CpG site near PR-B transcription start site (-9) in human T47D cells by sodium bisulfite sequencing analysis; format: functional, cell-based; summary of the method: as §3
[37] = system: T47D; assay: Effect of DNA methylation at (+41) CpG site near PR-B transcription start site (-9) in human T47D cells by sodium bisulfite sequencing analysis; format: functional, cell-based; summary of the method: as §2
[38] = system: T47D; assay: Cytotoxicity against human T47D cells assessed as effect on cellular morphology; format: cell-based
[39] = system: T47D; assay: Inhibition of PR-A gene expression in human T47D cells at 25 nM in presence of 4 uM of 5-aza-Dc
[40] = system: T47D; assay: Inhibition of PR-B gene expression in human T47D cells at 25 nM in presence of 4 uM of 5-aza-Dc

**Q.** How did the inhibition at 0.025 µM [1] turn out when `Cc1cn(CC(=O)N(CCNC(=O)CN(CCNC(=O)CN(CCNC(=O)CN(CCNC(=O)CN(CCNC(=O)CN(CCNC(=O)CN(CCNC(=O)CN(CCNC(=O)CN(CCNC(=O)CN(CCNC(=O)CN(CCNC(=O)CN(CCNC(=O)CN(CCNC(=O)CN(CCNC(=O)CN(CCNC(=O)CN(CCNC(=O)CN(CCNC(=O)CN(CCNC(=O)CN(CCNC(=O)CN(CCNC(=O)CN)C(=O)Cn2ccc(=O)[nH]c2=O)C(=O)Cn2cnc3c(=O)[nH]c(N)nc32)C(=O)Cn2ccc(=O)[nH]c2=O)C(=O)Cn2ccc(N)nc2=O)C(=O)Cn2ccc(=O)[nH]c2=O)C(=O)Cn2cnc3c(=O)[nH]c(N)nc32)C(=O)Cn2cnc3c(=O)[nH]c(N)nc32)C(=O)Cn2ccc(N)nc2=O)C(=O)Cn2ccc(N)nc2=O)C(=O)Cn2cnc3c(N)ncnc32)C(=O)Cn2cnc3c(=O)[nH]c(N)nc32)C(=O)Cn2ccc(=O)[nH]c2=O)C(=O)Cn2ccc(N)nc2=O)C(=O)Cn2ccc(N)nc2=O)C(=O)Cn2cnc3c(N)ncnc32)C(=O)Cn2ccc(N)nc2=O)C(=O)Cn2cnc3c(N)ncnc32)C(=O)Cn2cnc3c(=O)[nH]c(N)nc32)C(=O)Cn2ccc(N)nc2=O)CC(=O)NCCN(CC(=O)NCC(=O)O)C(=O)Cn2cc(C)c(=O)[nH]c2=O)c(=O)[nH]c1=O` was run?
**A.** 79%

**Q.** And the inhibition at 0.025 µM [2]?
**A.** 88%

**Q.** And the IC50 [3]?
**A.** 2.5 nM

**Q.** And the IC50 [4]?
**A.** 2.5 nM

**Q.** What about the inhibition [5] of the same molecule?
**A.** Active

**Q.** And the inhibition [6]?
**A.** Active

**Q.** And the inhibition at 0.1 µM [7]?
**A.** 95%

**Q.** And the inhibition at 0.1 µM [8]?
**A.** 100%

**Q.** And the inhibition [9]?
**A.** Active

**Q.** And the inhibition [10]?
**A.** Active

**Q.** What about the Activity [11] of the same molecule?
**A.** inactive

**Q.** What about the Activity [12] of the same molecule?
**A.** inactive

**Q.** And the Activity [13]?
**A.** inactive

**Q.** And the Activity [14]?
**A.** inactive

**Q.** And the Activity [15]?
**A.** inactive

**Q.** And the Activity [16]?
**A.** inactive

**Q.** And the Activity [17]?
**A.** inactive

**Q.** And the Activity [18]?
**A.** inactive

**Q.** What about the Activity [19] of the same molecule?
**A.** inactive

**Q.** And the Activity [20]?
**A.** inactive

**Q.** And the Activity [21]?
**A.** inactive

**Q.** And the Activity [22]?
**A.** inactive

**Q.** And the Activity [23]?
**A.** inactive

**Q.** And the Activity [24]?
**A.** inactive

**Q.** What about the Activity [25] of the same molecule?
**A.** inactive

**Q.** And the Activity [26]?
**A.** inactive

**Q.** And the Activity [27]?
**A.** inactive

**Q.** And the Activity [28]?
**A.** inactive

**Q.** And the Activity [29]?
**A.** inactive

**Q.** And the Activity [30]?
**A.** inactive

**Q.** And the Activity [31]?
**A.** inactive

**Q.** And the Activity [32]?
**A.** inactive

**Q.** And the Activity [33]?
**A.** inactive

**Q.** What about the Activity [34] of the same molecule?
**A.** inactive

**Q.** What about the Activity [35] of the same molecule?
**A.** inactive

**Q.** What about the Activity [36] of the same molecule?
**A.** inactive

**Q.** And the Activity [37]?
**A.** inactive

**Q.** And the Activity [38]?
**A.** Non-toxic

**Q.** What about the inhibition [39] of the same molecule?
**A.** Active

**Q.** And the inhibition [40]?
**A.** Active
